In brackets after ≈: the same amount, converted by molar mass.
Tests used:
Type in all cases: functional
L1210 [1] = experiment: Cytostatic activity against proliferation of L1210/BdU cells; details: Mus musculus, read-out: ID50 (the source's name)
Outline: (§1)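 Murine leukemia L1210 cells: parental L1210/0 and L1210/BdUrd, a thymidine-kinase-deficient mutant selected from L1210/0 by growth in the presence of 260 µg/mL 5-bromo-2'-deoxyuridine. Value is the dose inhibiting tumor cell proliferation by 50% (ID50).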

Human alphaherpesvirus 2 [2] = experiment: Antiviral activity against Herpes Simplex Virus-2(G)
Human alphaherpesvirus 1 [3] = experiment: Antiviral activity against Herpes Simplex Virus-1(F)
Raji [4] = experiment: Cytostatic activity against proliferation of Raji/TK cells; details: Homo sapiens, read-out: ID50 (the source's name)
Vaccinia virus = experiment: Antiviral activity against vaccinia virus; details: Orthopoxvirus vaccinia
Human alphaherpesvirus 1 [5] = experiment: Antiviral activity against Herpes Simplex Virus-1(KOS)
Human alphaherpesvirus 2 [6] = experiment: Antiviral activity against Herpes Simplex Virus-2(196)
Raji [7] = experiment: Cytostatic activity against proliferation of Raji/0 cells; details: Homo sapiens, read-out: ID50 (the source's name)
Human alphaherpesvirus 2 [8] = experiment: Antiviral activity against Herpes Simplex Virus-2(Lyons)
Human alphaherpesvirus 1 [9] = experiment: Antiviral activity against Herpes Simplex Virus-1 (McIntyre)
L1210 [10] = experiment: Cytostatic activity against proliferation of L1210/0 cells; details: Mus musculus, read-out: ID50 (the source's name); outline: as §1
[11] = test system: Vesicular stomatitis virus; experiment: Antiviral activity against vesicular stomatitis virus
Raji [12] = experiment: Compound was tested for Cytostatic activity against proliferation of Raji/0 cells (human lymphoblast Raji cells line); details: read-out: ID50 (the source's name)
L1210 [13] = experiment: Compound was tested for Cytostatic activity against proliferation of L1210/0 cells (murine leukemia L1210 cell line); details: Mus musculus, read-out: ID50 (the source's name); outline: as §1
L1210 [14] = experiment: Compound was tested for Cytostatic activity against proliferation of L1210/BdU cells (thymidine kinase deficient L1210 cell line); details: Mus musculus, read-out: ID50 (the source's name); outline: as §1
Raji [15] = experiment: Compound was tested for Cytostatic activity against proliferation of Raji/TK cells (thymidine kinase deficient Raji cell line); details: Homo sapiens, read-out: ID50 (the source's name)

Compound	IC50 (L1210 [1])	MIC50 (Human alphaherpesvirus 2 [2])	MIC50 (Human alphaherpesvirus 1 [3])	IC50 (Raji [4])	MIC50 (Vaccinia virus)	MIC50 (Human alphaherpesvirus 1 [5])	MIC50 (Human alphaherpesvirus 2 [6])	IC50 (Raji [7])	MIC50 (Human alphaherpesvirus 2 [8])	MIC50 (Human alphaherpesvirus 1 [9])	IC50 (L1210 [10])	MIC50 [11]	IC50 (Raji [12])	IC50 (L1210 [13])	IC50 (L1210 [14])	IC50 (Raji [15])
CCCc1cn([C@H]2C[C@H](O)[C@@H](CO)O2)c(=O)[nH]c1=O	> 500 µg/mL	10 µg/mL (≈ 37 µM)	7 µg/mL (≈ 25.9 µM)	> 500 µg/mL	200 µg/mL (≈ 740 µM)	2 µg/mL (≈ 7.4 µM)	40 µg/mL (≈ 148 µM)	> 500 µg/mL	7 µg/mL (≈ 25.9 µM)	2 µg/mL (≈ 7.4 µM)	> 500 µg/mL	> 200 µg/mL				
CCCCCCc1cn([C@H]2C[C@H](O)[C@@H](CO)O2)c(=O)[nH]c1=O	195 µg/mL (≈ 624 µM)	400 µg/mL (≈ 1280 µM)	> 400 µg/mL	173 µg/mL (≈ 554 µM)	300 µg/mL (≈ 960 µM)	> 400 µg/mL		151 µg/mL (≈ 483 µM)	300 µg/mL (≈ 960 µM)	300 µg/mL (≈ 960 µM)	172 µg/mL (≈ 551 µM)					
CCCCCCc1cn([C@H]2C[C@@H]3OP(=O)(O)OC[C@H]3O2)c(=O)[nH]c1=O.N	> 500 µg/mL	> 400 µg/mL	> 400 µg/mL	> 500 µg/mL	> 400 µg/mL	> 400 µg/mL	> 400 µg/mL	> 500 µg/mL	300 µg/mL	> 400 µg/mL	> 500 µg/mL	> 400 µg/mL				
CCCCc1cn([C@H]2C[C@@H]3OP(=O)(O)OC[C@H]3O2)c(=O)[nH]c1=O.N	33.5 µg/mL	> 400 µg/mL	> 400 µg/mL	165 µg/mL	300 µg/mL	> 400 µg/mL	> 400 µg/mL	82 µg/mL	300 µg/mL	> 400 µg/mL	28.4 µg/mL	> 400 µg/mL				
CCCCCc1cn([C@H]2C[C@@H]3OP(=O)(O)OC[C@H]3O2)c(=O)[nH]c1=O.N	> 500 µg/mL	> 400 µg/mL	> 400 µg/mL	> 500 µg/mL	> 400 µg/mL	> 400 µg/mL	> 400 µg/mL	> 500 µg/mL	> 400 µg/mL	> 400 µg/mL	> 500 µg/mL	> 400 µg/mL				
CCCCc1cn([C@H]2C[C@H](O)[C@@H](CO)O2)c(=O)[nH]c1=O	> 500 µg/mL	150 µg/mL (≈ 528 µM)	70 µg/mL (≈ 246 µM)	> 500 µg/mL	300 µg/mL (≈ 1060 µM)	20 µg/mL (≈ 70.3 µM)	> 400 µg/mL	> 500 µg/mL	20 µg/mL (≈ 70.3 µM)	20 µg/mL (≈ 70.3 µM)	> 500 µg/mL	> 400 µg/mL				
CCc1cn([C@H]2C[C@@H]3OP(=O)(O)OC[C@H]3O2)c(=O)[nH]c1=O.N	> 500 µg/mL	10 µg/mL	70 µg/mL	> 500 µg/mL	70 µg/mL	70 µg/mL	150 µg/mL	60 µg/mL	7 µg/mL	70 µg/mL	55 µg/mL	> 400 µg/mL				
CCCCCCCCc1cn([C@H]2C[C@@H]3OP(=O)(O)OC[C@H]3O2)c(=O)[nH]c1=O.N	193 µg/mL	> 200 µg/mL	> 200 µg/mL	184 µg/mL	20 µg/mL	> 200 µg/mL	> 200 µg/mL	165 µg/mL	> 200 µg/mL	> 200 µg/mL	164 µg/mL	> 200 µg/mL				
CCCCCc1cn([C@H]2C[C@H](O)[C@@H](CO)O2)c(=O)[nH]c1=O	477 µg/mL (≈ 1600 µM)	70 µg/mL (≈ 235 µM)	10 µg/mL (≈ 33.5 µM)	328 µg/mL (≈ 1100 µM)	300 µg/mL (≈ 1010 µM)	20 µg/mL (≈ 67 µM)	> 400 µg/mL	334 µg/mL (≈ 1120 µM)	70 µg/mL (≈ 235 µM)	40 µg/mL (≈ 134 µM)	476 µg/mL (≈ 1600 µM)	> 400 µg/mL				
CC(C)c1cn([C@H]2C[C@@H]3OP(=O)(O)OC[C@H]3O2)c(=O)[nH]c1=O.N	> 500 µg/mL	> 200 µg/mL	> 200 µg/mL	> 500 µg/mL	> 200 µg/mL	> 200 µg/mL	> 200 µg/mL	> 500 µg/mL	> 200 µg/mL	> 200 µg/mL	> 500 µg/mL	> 200 µg/mL				
CCCc1cn([C@H]2C[C@@H]3OP(=O)(O)OC[C@H]3O2)c(=O)[nH]c1=O.N	> 500 µg/mL	400 µg/mL	300 µg/mL	> 500 µg/mL	> 400 µg/mL	150 µg/mL	> 400 µg/mL	> 500 µg/mL	400 µg/mL	150 µg/mL	> 500 µg/mL	> 400 µg/mL				
CCCCCCCCc1cn([C@H]2C[C@H](O)[C@@H](CO)O2)c(=O)[nH]c1=O	72 µg/mL (≈ 212 µM)	100 µg/mL (≈ 294 µM)	> 100 µg/mL	140 µg/mL (≈ 411 µM)	7 µg/mL (≈ 20.6 µM)	> 100 µg/mL	> 100 µg/mL	52 µg/mL (≈ 153 µM)	100 µg/mL (≈ 294 µM)	> 100 µg/mL	66 µg/mL (≈ 194 µM)	> 100 µg/mL				
O=c1[nH]c(=O)n([C@H]2C[C@H](O)[C@@H](CO)O2)cc1/C=C/Br [BRIVUDINE]		1 µg/mL (≈ 3 µM)	0.02 µg/mL (≈ 0.06 µM)		2 µg/mL (≈ 6 µM)	0.02 µg/mL (≈ 0.06 µM)	100 µg/mL (≈ 300 µM)		1 µg/mL (≈ 3 µM)	0.02 µg/mL (≈ 0.06 µM)		> 400 µg/mL				
CCc1cn([C@H]2C[C@H](O)[C@@H](CO)O2)c(=O)[nH]c1=O [EDOXUDINE]	> 500 µg/mL	0.4 µg/mL (≈ 1.56 µM)	2 µg/mL (≈ 7.8 µM)	> 500 µg/mL	0.7 µg/mL (≈ 2.73 µM)	0.7 µg/mL (≈ 2.73 µM)	2 µg/mL (≈ 7.8 µM)	2.9 µg/mL (≈ 11.3 µM)	0.2 µg/mL (≈ 0.78 µM)	0.2 µg/mL (≈ 0.78 µM)	1.6 µg/mL (≈ 6.24 µM)	> 400 µg/mL				
CC(C)c1cn([C@H]2C[C@H](O)[C@@H](CO)O2)c(=O)[nH]c1=O [EPERVUDINE]		40 µg/mL (≈ 148 µM)	2 µg/mL (≈ 7.4 µM)		300 µg/mL (≈ 1110 µM)	7 µg/mL (≈ 25.9 µM)	400 µg/mL (≈ 1480 µM)		100 µg/mL (≈ 370 µM)	1 µg/mL (≈ 3.7 µM)		> 400 µg/mL	> 500 µg/mL	> 500 µg/mL	> 500 µg/mL	> 500 µg/mL

— ChEMBL document CHEMBL1123153, “Synthesis and antitumor and antiviral properties of 5-alkyl-2'-deoxyuridines, 3',5'-cyclic monophosphates, and neutral cyclic triesters” (1986)
